From ChEMBL document CHEMBL2151010, “Characterization of a designed vascular endothelial growth factor receptor antagonist helical peptide with antiangiogenic activity in vivo” (J Med Chem, 2011) come the findings set out here.

Active and inactive are the calls of the source. The calls are words filed in the database; no cut-off is given here. Residues, ends and D or L forms follow the SMILES beside them. Bounds are passed on as bounds.

One may read the half-life as how long it takes for the measured level to halve. Low values mean fast loss, high ones slow loss.

Data set [1] has as its system HUVEC. In words: Binding affinity to VEGFR in human HUVEC grown in serum deprived medium using fluorescein-labeled compound at 50 to 5000 nM after 5 mins by flow cytometry. It counts as cell-based. The method in brief: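 HUVECs (3 × 10^4/100 μL) were suspended in EBM-2 with 0.1% heparin and 0.1% BSA. They were incubated for 5 min at 4 C in the dark with fluorescein-labelled peptide (50, 500, 5000 nM). For competition, 500 nM labelled peptide was used with VEGF165 (0.05, 5, 500 nM). Cells were washed, resuspended in PBS and analysed by flow cytometry. A PE-conjugated anti-β-1 integrin antibody (1:100) was the technical control.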
Background: In flow cytometry, cells or beads pass a laser one at a time.

In data set [2] the test system is HUVEC. The data set is described as follows: Antagonist activity at VEGFR in human HUVEC grown in serum deprived medium assessed as inhibition of VEGF165-induced ERK1/2 phosphorylation at 50 nM after 15-30 mins by Western blot analysis. It counts as functional, cell-based. An outline of the steps: (§1)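 Serum-starved HUVECs in EBM-2 with 0.1% heparin and 0.1% BSA were treated at 37 C for 15 and 30 min with peptide, with or without VEGF165 (25 ng/mL). Total lysates (25 μg) were run on 12% SDS-PAGE and blotted for phospho-ERK1/2 and phospho-AKT. Total ERK1/2, AKT and GAPDH served as loading controls. Detection was by HRP secondary antibody and ECL.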
(In western blotting, separated proteins are transferred to a membrane and probed.)

Data set [3] concerns HUVEC. The data set is described as follows: Antagonist activity at VEGFR in human HUVEC grown in serum deprived medium assessed as inhibition of VEGF165-induced AKT phosphorylation at 50 nM after 15-30 mins by Western blot analysis. It counts as functional, cell-based. An outline of the steps: as §1
For data set [4], the system named is HUVEC. In words: Induction of apoptosis in human HUVEC grown in serum deprived medium assessed as caspase 3 activity at 12.5 to 50 nM after 8 hrs by spectrofluorometry. It counts as functional, cell-based. The method in brief: (§2)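 Lysates of serum-deprived HUVECs (2 × 10^4 cells) were prepared in 50 mM Hepes, 1 mM DTT, 0.1 mM EDTA, 0.1% NP-40 and 0.1% CHAPS. Protein (20 μg) was incubated with 20 μM Ac-DEVD-AMC at 37 C for 3 h. Released AMC was read by spectrofluorometry at 380 nm excitation and 440 nm emission.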

Data set [5] deals with HUVEC. The data set is described as follows: Induction of apoptosis in human HUVEC grown in serum deprived medium at 12.5 nM after 24 hrs by annexin V/fluorescein isothiocyanate-based flow cytometry. The format is functional, cell-based.
Data set [6] concerns HUVEC. In words: Inhibition of VEGF165-induced cell proliferation in human HUVEC grown in serum deprived medium at 12.5 to 50 nM after 24 hrs relative to acetyl-KQMYLELGYATIKWL-amide. It counts as functional. An outline of the steps:
(§3)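 HUVECs were seeded at 1200 cells/well and switched after 24 h to EBM-2 with 0.1% heparin and 0.1% BSA. They were treated with peptide, with or without VEGF165 (25 ng/mL), for 24 or 48 h at 37 C. DNA content was measured with CyQUANT NF reagent (1 h, 37 C) at 485 nm excitation. Quadruplicate samples were used, and values were expressed as percentage of proliferating cells.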

The test system of data set [7] is HUVEC. The data set is described as follows: Inhibition of VEGF165-induced cell proliferation in human HUVEC grown in serum deprived medium at 12.5 to 50 nM after 48 hrs. It counts as functional. An outline of the steps:
as §3

The test system of data set [8] is A-375. In words: Antitumor activity against human A375 cells xenografted in athymic nude-Foxn1 nu/nu mouse assessed as tumor growth inhibition at 200 nM intratumorally administered for 15 days measured after 15 days relative to untreated control. It counts as functional. The method in brief: (§4)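 A375 cells (5 × 10^6 in 150 μL Hanks' solution) were injected subcutaneously on the back of 6-week-old female athymic nude-Foxn1nu/nu mice. After one week, mice were randomized (10/group) to PBS (100 μL) or peptide (200 nM), given intratumorally twice weekly. Tumours were measured by caliper and volume was calculated as V = (ab²)/2. Groups were compared by ANOVA.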
Background: Xenograft models place foreign cells or tissue in a host animal.

In data set [9] the test system is A-375. The data set is described as follows: Antitumor activity against human A375 cells xenografted in athymic nude-Foxn1 nu/nu mouse assessed as tumor growth inhibition at 200 nM intratumorally administered for 15 days measured after 15 days relative to acetyl-KQMYLELGYATIKWL-amide. It counts as functional. The method in brief: as §4
Data set [10] has as its system A-375. The data set is described as follows: Antitumor activity against human A375 cells xenografted in athymic nude-Foxn1 nu/nu mouse assessed as inhibition of tumor angiogenesis measuring CD31 expression at 200 nM intratumorally administered for 7 days by immunohistochemical analysis. The format is functional. An outline of the steps:
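Tumours from A375 xenografts in nude mice, treated intratumorally with peptide (200 nM) or PBS twice weekly, were excised after 1 week. They were formalin-fixed and cut into 5 μm paraffin sections. Sections were stained for CD31 by avidin-biotin peroxidase with diaminobenzidine and counterstained with hematoxylin.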

Data set [11] relates to HUVEC. The data set is described as follows: Antagonist activity at VEGFR in human HUVEC grown in serum deprived medium assessed as inhibition of VEGF165-induced ERK1/2 phosphorylation at 50 nM after 24 hrs by Western blot analysis. It counts as functional, cell-based. The method in brief: (§5)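 Whole-cell lysates (25 μg) were run on 12% SDS-PAGE and immunoblotted for phospho-ERK1/2 and phospho-RB. Total ERK1/2, RB and GAPDH were the loading controls. Read-out was ECL.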

Data set [12] relates to HUVEC. The data set is described as follows: Antagonist activity at VEGFR in human HUVEC grown in serum deprived medium assessed as inhibition of VEGF165-induced RB phosphorylation at 50 nM after 15-30 mins by Western blot analysis. It counts as functional, cell-based.
Data set [13] has as its system HUVEC. The data set is described as follows: Antagonist activity at VEGFR in human HUVEC grown in serum deprived medium assessed as inhibition of VEGF165-induced ERK1/2 phosphorylation at 12.5 nM after 24 hrs by Western blot analysis. The format is functional, cell-based. The method in brief: as §5
Data set [14] can be described thus: Half life of the compound. It counts as physicochemical. The method in brief: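 Peptide was diluted to a final 0.5 mg/mL in 25% (v:v) pooled human male AB serum at 37 C. Aliquots were taken at 0, 15, 30, 60, 90 and 120 min and at 24 h, centrifuged at 4 C and diluted to 0.1 mg/mL. Remaining intact peptide was quantified by RP-HPLC on a C18 column with 38–48% CH3CN (0.1% TFA) elution.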

The nature of data set [15]: Antiangiogenic activity against VEGF165-induced CD1 nude mouse endothelial cells at 200 nM after 21 days by FITC-based fluorescence microscopy.
Data set [16] has as its system HUVEC. The data set is described as follows: Antagonist activity at VEGFR in human HUVEC grown in serum deprived medium assessed as inhibition of VEGF165-induced RB phosphorylation at 50 nM after 15-30 mins by Western blot analysis.
In data set [17] the test system is HUVEC. The data set is described as follows: Induction of apoptosis in human HUVEC grown in serum deprived medium assessed as caspase 3 activity at 50 nM after 8 hrs by spectrofluorometry. The format is functional, cell-based. The method in brief: as §2
The test system of data set [18] is HUVEC. In words: Inhibition of VEGF165-induced cell proliferation in human HUVEC grown in serum deprived medium at 50 nM after 24 hrs. The format is functional, cell-based. The method in brief: as §3
Data set [19] relates to HUVEC. In words: Inhibition of VEGF165 induced cell proliferation in human HUVEC grown in serum deprived medium at 50 nM after 48 hrs. The format is functional, cell-based. The method in brief: as §3
Data set [20] has as its system Endothelial cell. The data set is described as follows: Antiangiogenic activity against VEGF165-induced CD1 nude mouse endothelial cells at 200 nM after 21 days by FITC-based fluorescence microscopy.

Take `CC[C@H](C)[C@H](NC(=O)CNC(=O)[C@H](CCCCN)NC(=O)[C@H](Cc1ccc(O)cc1)NC(=O)[C@H](C)NC(=O)[C@H](CC(C)C)NC(=O)[C@H](CCC(N)=O)NC(=O)[C@H](Cc1ccc(O)cc1)NC(=O)[C@H](CC(C)C)NC(=O)[C@H](CCC(=O)O)NC(=O)[C@H](CCSC)NC(=O)[C@H](Cc1c[nH]c2ccccc12)NC(=O)[C@@H](NC(=O)[C@H](CC(C)C)NC(=O)[C@H](CCCCN)NC(C)=O)[C@@H](C)O)C(N)=O` (Ac-KLTWMELYQLAYKGI-NH2): the result in data set [1], in data set [4] and in [5] was Active. Further, the inhibition result in data set [2], in [3], in data set [11], in data set [12], in data set [13] and in [16] was “Active” in each case. The “inhibition (INH)” value was 40% in data set [6], above 85% in data set [7] and 50% in data set [10]. The TGI is on record as 36% in [8] and 47% in [9]. Also, the half-life in data set [14] worked out at 1.5 h. Besides, the Activity in [15] worked out at 85%.

Consider `CC[C@H](C)[C@H](NC(=O)[C@@H](NC(=O)[C@H](C)NC(=O)[C@H](Cc1ccc(O)cc1)NC(=O)CNC(=O)[C@H](CC(C)C)NC(=O)[C@H](CCC(=O)O)NC(=O)[C@H](CC(C)C)NC(=O)[C@H](Cc1ccc(O)cc1)NC(=O)[C@H](CCSC)NC(=O)[C@H](CCC(N)=O)NC(=O)[C@H](CCCCN)NC(C)=O)[C@@H](C)O)C(=O)N[C@@H](CCCCN)C(=O)N[C@@H](Cc1c[nH]c2ccccc12)C(=O)N[C@@H](CC(C)C)C(N)=O` (Ac-KQMYLELGYATIKWL-NH2), for which the outcome in data set [1], in [17], in [5] and in data set [20] was inactive. Moreover, the inhibition entry in data set [2], in [3], in [18] and in data set [19] was “inactive” each time. In addition, in [8], the TGI result was “inactive”.
